# Data taken from ChEMBL document CHEMBL1126916, “Cyclic GMP phosphodiesterase inhibitors. 1. The discovery of a novel potent inhibitor, 4-((3,4-(methylenedioxy)benzyl)amino)-6,7,8-trimethoxyquinazoline” (J Med Chem, 1993).
# pEC50, pIC50: −log10 of the molar value.
# Key:
# Sus scrofa = organism: Sus scrofa; experiment: Relaxant effect on PGF2-alpha precontracted pig coronary arteries; type: functional
# Summary of the method: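 Porcine coronary arterial strips were equilibrated at 1 g resting tension. Intact endothelium was confirmed by 7 × 10^-9 M bradykinin relaxing strips precontracted with 50 mM KCl (final concentrations). Strips were then contracted with PGF2α, final 10^-6 M, and cumulative concentration–relaxation curves were built after a plateau. Relaxation was expressed as % of the PGF2α contraction. EC50 came from the log curve, mean ± SEM, n experiments.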
# Phosphodiesterase 4A [1] = target: T1, Phosphodiesterase 4A (Sus scrofa, UniProt O77823); experiment: Inhibition of cAMP specific phosphodiesterase from porcine coronary arteries; conditions: in the assay text read “porcine aorta” for “porcine coronary arteries”
# T1 sequence (O77823 whole entry): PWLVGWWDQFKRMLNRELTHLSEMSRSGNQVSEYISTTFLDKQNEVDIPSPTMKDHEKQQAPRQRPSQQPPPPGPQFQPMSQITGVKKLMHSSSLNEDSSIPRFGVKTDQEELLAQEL
# Summary of the method: (§1)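 Isozymes were separated from porcine aorta: type II (cGMP-stimulated), type III, and type IV (cAMP-specific). Each used [3H]cAMP at 1 μM as substrate. Compounds were tested in DMSO diluted in assay buffer over 10^-8 to 10^-4 M, with final DMSO below 0.4% (v/v). IC50 came from log concentration–inhibition curves (at least three points), as means ± SEM from at least three experiments.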
# Phosphodiesterase 4A [2] = target: T1, Phosphodiesterase 4A; experiment: Inhibition of cAMP specific phosphodiesterase from porcine aorta
# Phosphodiesterase 3A = target: T2, Phosphodiesterase 3A (Sus scrofa, UniProt Q9XSW7); experiment: Inhibition of cGMP-inhibited phosphodiesterase from porcine coronary arteries; summary of the method: as §1
# T2 sequence (Q9XSW7 whole entry): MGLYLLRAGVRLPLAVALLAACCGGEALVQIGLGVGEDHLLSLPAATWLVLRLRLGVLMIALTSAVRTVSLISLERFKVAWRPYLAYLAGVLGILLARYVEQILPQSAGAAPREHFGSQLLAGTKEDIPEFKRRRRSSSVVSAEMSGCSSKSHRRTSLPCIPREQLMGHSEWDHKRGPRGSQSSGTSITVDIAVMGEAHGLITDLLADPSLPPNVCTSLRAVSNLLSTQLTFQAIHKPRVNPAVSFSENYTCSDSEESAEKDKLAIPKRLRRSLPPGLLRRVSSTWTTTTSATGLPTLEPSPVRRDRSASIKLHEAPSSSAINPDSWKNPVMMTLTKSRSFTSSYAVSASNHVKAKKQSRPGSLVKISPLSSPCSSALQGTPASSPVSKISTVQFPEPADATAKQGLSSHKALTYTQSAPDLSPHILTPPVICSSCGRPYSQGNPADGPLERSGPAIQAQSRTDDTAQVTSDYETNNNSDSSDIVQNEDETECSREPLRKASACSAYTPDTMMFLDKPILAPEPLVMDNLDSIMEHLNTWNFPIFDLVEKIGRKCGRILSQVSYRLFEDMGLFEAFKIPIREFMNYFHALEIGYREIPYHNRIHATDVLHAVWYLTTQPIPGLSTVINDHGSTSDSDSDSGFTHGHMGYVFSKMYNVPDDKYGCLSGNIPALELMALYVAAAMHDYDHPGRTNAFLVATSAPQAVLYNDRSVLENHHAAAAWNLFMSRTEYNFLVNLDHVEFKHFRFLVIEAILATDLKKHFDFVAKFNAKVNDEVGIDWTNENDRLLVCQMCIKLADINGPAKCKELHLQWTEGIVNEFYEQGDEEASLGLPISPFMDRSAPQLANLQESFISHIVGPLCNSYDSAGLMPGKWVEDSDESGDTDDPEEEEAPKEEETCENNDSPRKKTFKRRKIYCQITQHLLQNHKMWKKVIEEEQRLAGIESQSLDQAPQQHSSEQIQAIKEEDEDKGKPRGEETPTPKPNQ
# Phosphodiesterase 4A [3] = target: T1, Phosphodiesterase 4A; experiment: Inhibition of cAMP specific phosphodiesterase from porcine aorta
# Summary of the method: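 PDE isozymes (types I–V) separated from porcine aorta. Substrate was [3H]cGMP for types I and V and [3H]cAMP for types II, III and IV, each at 1 μM. Test agents were dissolved in DMSO and diluted in assay buffer over 10^-8 to 10^-4 M, with final DMSO below 0.4% (v/v). IC50 was taken from the log concentration–inhibition curve (at least three points), mean ± SEM of at least three experiments.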
# [4] = in the assay text read “porcine aorta” for “porcine coronary arteries”
SMILES,pEC50 (Sus scrofa),pIC50 (Phosphodiesterase 4A [1]),pIC50 (Phosphodiesterase 4A [2]),pIC50 (Phosphodiesterase 3A; [4]),further results
COc1cc2c(NCc3ccc4c(c3)OCO4)ncnc2c(OC)c1OC,5.71,< 4.00,–,–,–
Clc1cccc(Nc2nnc(-c3ccccc3)c3ccccc23)c1,–,–,4.43,–,–
OCCN(CCO)c1nc(N2CCCCC2)c2nc(N(CCO)CCO)nc(N3CCCCC3)c2n1 [DIPYRIDAMOLE],–,5.19,–,< 4.00,–
COc1ccc(Cc2nccc3cc(OC)c(OC)cc23)cc1OC [PAPAVERINE],–,–,5.77,–,pIC50 (Phosphodiesterase 3A): 6.21
CCCOc1ccccc1-c1nc2nn[nH]c2c(=O)[nH]1 [ZAPRINAST],5.32,–,–,< 4.00,pIC50 (Phosphodiesterase 4A [3]): 4.10
